Data reported in ChEMBL document CHEMBL3228031, “Prodrugs of 9-(beta-D-arabinofuranosyl)adenine 2. Synthesis and evaluation of a number of 2',3'- and 3',5'-di-O-acyl derivatives” (J Med Chem, 1979).
Converted amounts (≈) assume the structure as drawn. The source made the active and inactive calls. The rule behind the calls is not given here.

What was measured:
Human alphaherpesvirus 1 [1] = assay: Antiviral activity against Herpes simplex virus 1 assessed as plaque reduction at 0.53 x 10^-5 M by cell-based assay relative to vidarabine; format: functional
In short: (§1)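 HSV-1 plaque-reduction assay by the Hsiung–Melnick procedure. Challenge was 125-300 plaque-forming units. An ara-A control was run alongside each sample at the same molar concentration with an identical virus challenge. Data were confirmed by duplicate assay (±10%).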

Human alphaherpesvirus 1 [2] = assay: Antiviral activity against Herpes simplex virus 1 assessed as plaque reduction at 0.53 x 10^-5 M by cell-based assay relative to control; format: functional; settings: Human alphaherpesvirus 1, read-out: INH; in short: as §1
[3] = Aqueous solubility of the compound at pH 7; format: physicochemical
Adenosine deaminase = biological target: T1, Adenosine deaminase (Bos taurus, UniProt P56658); assay: Activity of calf mucosal adenosine deaminase assessed as enzyme-mediated drug metabolism by liquid chromatographic analysis; format: ADME; settings: cattle
T1 sequence (P56658 whole entry): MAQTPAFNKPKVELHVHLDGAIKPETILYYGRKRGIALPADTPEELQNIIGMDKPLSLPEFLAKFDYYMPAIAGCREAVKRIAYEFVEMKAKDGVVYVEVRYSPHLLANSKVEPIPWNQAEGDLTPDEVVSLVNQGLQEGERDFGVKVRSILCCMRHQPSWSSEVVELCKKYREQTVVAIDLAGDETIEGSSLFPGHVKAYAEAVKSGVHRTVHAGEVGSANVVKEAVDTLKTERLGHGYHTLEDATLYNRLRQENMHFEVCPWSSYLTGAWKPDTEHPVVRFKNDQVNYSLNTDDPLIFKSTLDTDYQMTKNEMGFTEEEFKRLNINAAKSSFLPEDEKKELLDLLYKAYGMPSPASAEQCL
In short: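 Drug exposed to the deaminase, with enzyme level also raised 10- and 100-fold. Reaction mixtures analysed by reverse-phase C18 LC (aqueous acetonitrile eluent, 254-nm UV detection) for unchanged substrate.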

Human alphaherpesvirus 1 [4] = assay: Antiviral activity against Herpes simplex virus 1 assessed as plaque reduction at 1.71 x 10^-5 M by cell-based assay relative to vidarabine; format: functional; in short: as §1
Human alphaherpesvirus 1 [5] = assay: Antiviral activity against Herpes simplex virus 1 assessed as plaque reduction at 0.54 x 10^-5 M by cell-based assay relative to vidarabine; format: functional; in short: as §1
Human alphaherpesvirus 1 [6] = assay: Antiviral activity against Herpes simplex virus 1 assessed as plaque reduction at 1.75 x 10^-5 M by cell-based assay relative to control; format: functional; in short: as §1
Human alphaherpesvirus 1 [7] = assay: Antiviral activity against Herpes simplex virus 1 assessed as plaque reduction at 1.75 x 10^-5 M by cell-based assay relative to vidarabine; format: functional; in short: as §1
Human alphaherpesvirus 1 [8] = assay: Antiviral activity against Herpes simplex virus 1 assessed as plaque reduction at 5.47 x 10^-5 M by cell-based assay relative to vidarabine; format: functional; in short: as §1
Human alphaherpesvirus 1 [9] = assay: Antiviral activity against Herpes simplex virus 1 assessed as plaque reduction at 1.76 x 10^-5 M by cell-based assay relative to control; format: functional; in short: as §1
Human alphaherpesvirus 1 [10] = assay: Antiviral activity against Herpes simplex virus 1 assessed as plaque reduction at 0.18 x 10^-5 M by cell-based assay relative to control; format: functional; in short: as §1
Human alphaherpesvirus 1 [11] = assay: Antiviral activity against Herpes simplex virus 1 assessed as plaque reduction at 1.76 x 10^-5 M by cell-based assay relative to vidarabine; format: functional; in short: as §1
Human alphaherpesvirus 1 [12] = assay: Antiviral activity against Herpes simplex virus 1 assessed as plaque reduction at 0.18 x 10^-5 M by cell-based assay relative to vidarabine; format: functional; in short: as §1
Human alphaherpesvirus 2 [13] = assay: Antiviral activity against Herpes simplex virus 2 Magill infected in guinea pig assessed as prevention of vaginal discharge at 10% compound concentration treated intravaginally bid for 4 days measured on day 16 post-infection; format: functional, organism-based
In short: (§2)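 Animals were infected intravaginally with 1 × 10^2.82 PFU in 0.1 mL. Drug ointments were given intravaginally starting 4 h postinfection, then twice daily for 4 days, filling the vagina. Clinical signs were scored as animals positive/infected. Cure meant no symptoms, or symptoms healed by day 16 postinfection; it was reported as cured/infected.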

Human alphaherpesvirus 2 [14] = assay: Antiviral activity against Herpes simplex virus 2 Magill infected in guinea pig assessed as prevention of paralysis at 10% compound concentration treated intravaginally bid for 4 days measured on day 16 post-infection; format: functional, organism-based; in short: as §2
Human alphaherpesvirus 2 [15] = assay: Antiviral activity against Herpes simplex virus 2 Magill infected in guinea pig assessed as prevention of death at 10% compound concentration treated intravaginally bid for 4 days measured on day 16 post-infection; format: functional, organism-based; in short: as §2
Human alphaherpesvirus 2 [16] = assay: Antiviral activity against Herpes simplex virus 2 Magill infected in guinea pig assessed as prevention of inflammation at 10% compound concentration treated intravaginally bid for 4 days measured on day 16 post-infection; format: functional, organism-based; in short: as §2
Human alphaherpesvirus 2 [17] = assay: Antiviral activity against Herpes simplex virus 2 Magill infected in guinea pig assessed as cured animal at 10% compound concentration treated intravaginally bid for 4 days measured on day 16 post-infection; format: functional, organism-based; in short: as §2
Human alphaherpesvirus 2 [18] = assay: Antiviral activity against Herpes simplex virus 2 Magill infected in guinea pig assessed as prevention of vesiculation of labia and vulva at 10% compound concentration treated intravaginally bid for 4 days measured on day 16 post-infection; format: functional, organism-based; in short: as §2

`CC(C)C(=O)O[C@H]1[C@H](OC(=O)C(C)C)[C@@H](CO)O[C@H]1n1cnc2c(N)ncnc21` showed an inhibition at 5.3 µM (Human alphaherpesvirus 1 [1]) of 73%, an inhibition at 5.3 µM (Human alphaherpesvirus 1 [2]) of 0% and a solubility ([3]; aqueous, read-out: solubility) of 420 µg/mL (≈ 1030 µM). The Stability (Adenosine deaminase) was “Stable” and the inhibition at 17.1 µM (Human alphaherpesvirus 1 [4]) was 90%.
Work on `CC(=O)OC[C@H]1O[C@@H](n2cnc3c(N)ncnc32)[C@@H](O)[C@@H]1OC(C)=O` yielded an inhibition at 5.4 µM (Human alphaherpesvirus 1 [5]) of 79%, a solubility ([3]; aqueous, read-out: solubility) of 4700 µg/mL (≈ 13400 µM) and an inhibition at 17.5 µM (Human alphaherpesvirus 1 [6]) of 81%. For the same molecule, the Stability (Adenosine deaminase) was “Stable” and the inhibition at 17.5 µM (Human alphaherpesvirus 1 [7]) was 87%.
In the case of `CC(C)C(=O)OC[C@H]1O[C@@H](n2cnc3c(N)ncnc32)[C@@H](O)[C@@H]1OC(=O)C(C)C`, the solubility ([3]; aqueous, read-out: solubility) is reported as 20 µg/mL (≈ 49.1 µM), the inhibition at 17.5 µM (Human alphaherpesvirus 1 [6]) is reported as 0% and the Stability (Adenosine deaminase) is reported as “Stable”. It also gave an inhibition at 17.5 µM (Human alphaherpesvirus 1 [7]) of 90%.
With `Nc1ncnc2c1ncn2[C@@H]1O[C@H](CO)[C@@H](OC(=O)c2ccccc2)[C@@H]1OC(=O)c1ccccc1` the solubility ([3]; aqueous, read-out: solubility) was under 10 µg/mL, the inhibition at 54.7 µM (Human alphaherpesvirus 1 [8]) was 100% and the Stability (Adenosine deaminase) was “Stable”.
For `CCC(=O)O[C@H]1[C@H](O)[C@H](n2cnc3c(N)ncnc32)O[C@@H]1CO`, the inhibition at 17.6 µM (Human alphaherpesvirus 1 [9]) was 80%, the inhibition at 1.8 µM (Human alphaherpesvirus 1 [10]) was 5% and the solubility ([3]; buffer) was “soluble”. For the same molecule, the inhibition at 17.6 µM (Human alphaherpesvirus 1 [11]) was 87%, the Stability (Adenosine deaminase) was “Unstable” and the inhibition at 1.8 µM (Human alphaherpesvirus 1 [12]) was 36%.
For `Nc1ncnc2c1ncn2[C@@H]1O[C@H](COP(=O)(O)O)[C@@H](O)[C@@H]1O`, the Activity (Human alphaherpesvirus 2 [13]) was “Active”, the Activity (Human alphaherpesvirus 2 [14]) was “Active” and the Activity (Human alphaherpesvirus 2 [15]) was “Active”. For the same molecule, the Activity (Human alphaherpesvirus 2 [16]) was “Active”, the Activity (Human alphaherpesvirus 2 [17]) was “Active” and the Activity (Human alphaherpesvirus 2 [18]) was “Active”.
`CCC(=O)OC[C@H]1O[C@@H](n2cnc3c(N)ncnc32)[C@@H](O)[C@@H]1OC(=O)CC` gave an inhibition at 1.8 µM (Human alphaherpesvirus 1 [10]) of 0%, a solubility ([3]; aqueous, read-out: solubility) of 2300 µg/mL (≈ 6060 µM) and an inhibition at 17.6 µM (Human alphaherpesvirus 1 [11]) of 76%. The Stability (Adenosine deaminase) was “Stable” and the inhibition at 1.8 µM (Human alphaherpesvirus 1 [12]) was 23%.
